Measured values: the array DNA melting data of Ke et al. (doi:10.1101/2024.01.08.574731)

How the values were obtained:
[1] = melting temperature; fluorescence melt of hairpins on a sequencing array, two-state fit, raised by 9.35 °C to match UV melts; conditions: sodium 0.088 M
In short: (§1)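 Cy3 fluorescence of library hairpins on a sequenced MiSeq flow cell, with annealed Cy3 and quencher oligos, was imaged in 50 mM Na-HEPES pH 8.0, 25 mM NaCl in 2.5 °C steps up to 60 °C. Signals were normalised to pre-quench Cy3 and to control variants. Melting temperature and folding enthalpy came from bootstrapped two-state fits, inverse-variance combined over four replicates. Fitted temperatures were raised by 9.35 °C to match UV melts.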

[2] = folding enthalpy; higher = less favourable; fluorescence melt of hairpins on a sequencing array, two-state fit; conditions: sodium 0.088 M
In short: as §1

Sequence	Tm [1]	folding enthalpy [2]
GTGGAAGGAAACTTCCGC (.(((((....))))).)	51.1 °C	-24.1 kcal/mol
GTGGAAGGAAACTTTCGC (.(.(((....))).).)	30 °C	-20 kcal/mol
GTGGACCGAAAGGTTCAC (((.(((....))).)))	59.8 °C	-36.7 kcal/mol
GTGGACGAAAGTCCCAC ((((((....))).)))	48.8 °C	-12.1 kcal/mol
GTGGACGAAAGTCGACAC ((((((....)))..)))	47.5 °C	-21.8 kcal/mol
GTGGACGAAAGTCTTCAC ((((((....)))..)))	32.4 °C	-12.8 kcal/mol
GTGGACGGAAACGTCTAC ((.((((....)))).))	52.2 °C	-24.9 kcal/mol
GTGGACGGAAACGTCTGC (..((((....))))..)	49.2 °C	-15.8 kcal/mol
GTGGACTCGAAAGAGCAC (((..(((....))))))	39.7 °C	-21.4 kcal/mol
GTGGAGCGAAAGCTTCAC (((.(((....))).)))	58.1 °C	-35.6 kcal/mol
GTGGAGGGAAACCTCTAC ((.((((....)))).))	46.7 °C	-25.7 kcal/mol
GTGGAGGGAAACTTCCAC (((((.(....).)))))	47.3 °C	-30.4 kcal/mol
GTGGAGTCGAAAGACCAC (((..(((....))))))	44.9 °C	-20.6 kcal/mol
GTGGATCCGAAAGGACAC (((..(((....))))))	39.4 °C	-23.3 kcal/mol
GTGGATCGAAAGATGCAC (((.(((....))).)))	55.9 °C	-45.9 kcal/mol
GTGGATCGAAAGATTCAC (((.(((....))).)))	53.8 °C	-38.2 kcal/mol
GTGGATGAAAATCCAC ((((((....))))))	59.9 °C	-33.9 kcal/mol
GTGGATGGAAACGTCTAC ((.((.(....).)).))	32.5 °C	-19.8 kcal/mol
GTGGCAGGAAACTGCCGC (.(((((....))))).)	61.1 °C	-18.3 kcal/mol
GTGGCAGGAAACTGCTAC ((.((((....)))).))	53.1 °C	-26.4 kcal/mol
GTGGCCGAAAGGCACCAC ((((((....)))..)))	43.6 °C	-12.3 kcal/mol
GTGGCCGAAAGGCCGCAC ((((((....)))..)))	62.9 °C	-9.1 kcal/mol
GTGGCCGAAAGGCTCCAC ((((((....)))..)))	39 °C	-11.4 kcal/mol

Sequence	Tm [1]	folding enthalpy [2]
GTGGCCGAAAGGCTGCAC ((((((....)))..)))	46.7 °C	-12.4 kcal/mol
GTGGCCGGAAACGGCTGC (..((((....))))..)	51.9 °C	-13 kcal/mol
GTGGCGCGAAAGCGCAC (((.(((....))))))	57.6 °C	-8.04 kcal/mol
GTGGCTACGAAAGTACAC (((..(((....))))))	32.9 °C	-11.3 kcal/mol
GTGGCTGGAAACAGCCGC (.(((((....))))).)	63 °C	-17.4 kcal/mol
GTGGCTGGAAACAGCTGC (..((((....))))..)	47.4 °C	-15.6 kcal/mol
GTGGGACCGAAAGGTCAC (((..(((....))))))	64.2 °C	-19.5 kcal/mol
GTGGGACGAAAGTCCAC (((.(((....))))))	55.9 °C	-13.2 kcal/mol
GTGGGACGAAAGTCGCAC (((.(((....))).)))	66.3 °C	-38.6 kcal/mol
GTGGGAGGAAACTCCCAC (((((((....)))))))	67.2 °C	-32.1 kcal/mol
GTGGGAGGAAACTCTCGC (.(.(((....))).).)	37.2 °C	-30.2 kcal/mol
GTGGGCGAAAGCCAACAC ((((((....)))..)))	53.5 °C	-15 kcal/mol
GTGGGCGAAAGCCACCAC ((((((....)))..)))	47.2 °C	-12.7 kcal/mol
GTGGGCGAAAGCCAGCAC ((((((....)))..)))	46.5 °C	-12.8 kcal/mol
GTGGGCGAAAGCCCCAC ((((((....))).)))	60.2 °C	-11.3 kcal/mol
GTGGGCGAAAGCCGTCAC ((((((....)))..)))	36.9 °C	-13.2 kcal/mol
GTGGGCGGAAACACCCAC (((((.(....).)))))	53.1 °C	-43.3 kcal/mol
GTGGGCGGAAACGTCCAC ((((.((....)).))))	64.7 °C	-41.7 kcal/mol
GTGGGCGGAAACGTCCGC (.((.((....)).)).)	54.3 °C	-25.4 kcal/mol
GTGGGGACGAAAGTCCAC (((..(((....))))))	61.8 °C	-15.4 kcal/mol
GTGGGGGAAACCCCAC ((((((....))))))	68 °C	-31.9 kcal/mol
GTGGGGGGAAACCCCTAC ((.((((....)))).))	52.2 °C	-17.8 kcal/mol
GTGGGGGGAAACTCCCAC (((((.(....).)))))	56.2 °C	-35.3 kcal/mol

Sequence	Tm [1]	folding enthalpy [2]
GTGGGTCGAAAGACACAC (((.(((....))).)))	63.5 °C	-47 kcal/mol
GTGGGTCGAAAGACGCAC (((.(((....))).)))	63.3 °C	-34.3 kcal/mol
GTGGGTGAAAACCCAC ((((((....))))))	67.3 °C	-28.1 kcal/mol
GTGGGTGGAAACATCCGC (.((.((....)).)).)	44.2 °C	-26.3 kcal/mol
GTGGTACCGAAAGGTCAC (((..(((....))))))	38.4 °C	-18.4 kcal/mol
GTGGTCCGAAAGGAGCAC (((.(((....))).)))	67.6 °C	-34.6 kcal/mol
GTGGTCGAAAGACACCAC ((((((....)))..)))	42.4 °C	-15.6 kcal/mol
GTGGTCGAAAGACCCAC ((((((....))).)))	51.1 °C	-13.2 kcal/mol
GTGGTCGAAAGACCTCAC ((((((....)))..)))	38 °C	-10.7 kcal/mol
GTGGTGCCGAAAGGCCAC (((..(((....))))))	48 °C	-12.8 kcal/mol
GTGGTGGAAACACCAC ((((((....))))))	66.6 °C	-34.7 kcal/mol
GTGGTGGGAAACCATCAC (((.(((....))).)))	51.2 °C	-43.1 kcal/mol
GTGGTGGGAAACCGCCAC ((((.((....)).))))	61.9 °C	-40.2 kcal/mol
GTGGTTACGAAAGTACAC (((..(((....))))))	35.5 °C	-20.7 kcal/mol
GTGGTTGGAAACAACTAC ((.((((....)))).))	47.8 °C	-24.8 kcal/mol
GTGGTTGGAAACGACTAC ((.((.(....).)).))	41.8 °C	-25.7 kcal/mol
GTGGTTGGAAACGATCAC (((.(.(....).).)))	34.1 °C	-18 kcal/mol
GTGGTTTCGAAAGAACAC (((..(((....))))))	31.3 °C	-15.6 kcal/mol
GTGTAAGAAATTACAC ((((((....))))))	46.1 °C	-29.2 kcal/mol
GTGTAAGGAAACTCACAC ((((.((....)).))))	32.8 °C	-16.9 kcal/mol
GTGTAAGGAAACTTGCAC (((.(((....))).)))	45.1 °C	-31 kcal/mol
GTGTACGAAAGTATACAC ((((((....)))..)))	44.9 °C	-22 kcal/mol
